Assay outcomes deposited in PubChem BioAssay by several laboratories.
SR-BI DiI-HDL act – enhances SR-BI lipid uptake from DiI-HDL. 0.096% of 320,000 active. activation, % at 12.5 µM. CHO ldlA[mSR-BI] cells, DiI-HDL uptake fluorescence, 3 h; 100 = double the neutral-control signal. AID 504775;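 active = mean replicate activation of at least 60% and every replicate at or above 60%; inconclusive = mean or all-replicate condition met, but not both; inactive = mean below 60% and not all replicates reaching 60%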
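Test system: SR-BI-overexpressing, LDLR-lacking CHO cells; Also added: labelled HDL, 10 µg/mL; Measured by: bottom-read cell fluorescence after medium removal, ex 550/em 595 nm; Timing: 3 h uptake period with compound, 37 °C; Buffer or medium: F12, 0.5% BSA, 25 mM HEPES; Doses: single compound concentration, delivered by pin transfer.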
H9c2 TAG inh – reduces triacylglycerol accumulation in H9c2 cells; Nile Red lipid (TAG) fluorescence; cells loaded with 200 µM oleic acid; inhibition, % at 12.5 µM; 0.66% of 230,000 active;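 active = pattern-corrected inhibition of lipid staining of at least 50% with the nuclear-stain viability signal not falling by more than 50%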
Vif inh – HIV Vif inhibition | HEK293T cells, Vif self-association by quenched fluorescence, imaging, 24 h | 0.35% of 340,000 active | inhibition, % at 7.49 µM; in the data active = inhibition above about 50%, passing the limit was not always enough; inconclusive = no clear call, values can overlap the other calls; inactive = below about 31%
SMARCA2 act – activators of SMARCA2 function | AID 652017 | activation, % at 9.1 µM | MG213 cells, MMTV-luciferase reporter, dexamethasone, overnight | 1% of 370,000 active; in the data active = activation above about 7.8%
SR-BI HDL uptake – mouse SR-BI HDL lipid transfer inhibition; Q61009; 0.96% of 320,000 active; ldlA[mSR-BI] CHO cells, DiI-HDL uptake fluorescence, 3 h; inhibition, % at 12.5 µM;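 active = mean replicate inhibition of at least 70% and a set share of replicates each scoring 70 or more; inconclusive = meets just one of the two criteria; inactive = fails both criteria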
Target sequence (Q61009 whole entry, looked up): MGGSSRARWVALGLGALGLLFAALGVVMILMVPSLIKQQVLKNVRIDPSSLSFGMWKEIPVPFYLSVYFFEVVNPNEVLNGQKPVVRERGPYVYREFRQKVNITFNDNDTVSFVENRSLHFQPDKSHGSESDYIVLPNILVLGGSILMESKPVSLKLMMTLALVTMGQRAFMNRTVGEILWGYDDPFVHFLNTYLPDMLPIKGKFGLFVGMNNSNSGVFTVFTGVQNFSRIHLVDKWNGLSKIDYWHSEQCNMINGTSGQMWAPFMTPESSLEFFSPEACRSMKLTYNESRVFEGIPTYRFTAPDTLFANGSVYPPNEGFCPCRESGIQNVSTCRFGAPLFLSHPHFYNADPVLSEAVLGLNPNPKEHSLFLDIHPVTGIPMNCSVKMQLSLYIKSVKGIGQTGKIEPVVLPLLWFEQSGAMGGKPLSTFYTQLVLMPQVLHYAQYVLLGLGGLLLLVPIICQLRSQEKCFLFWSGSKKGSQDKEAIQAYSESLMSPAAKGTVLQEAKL
TAG conf – confirmation of triacylglycerol accumulation inhibitors. shares compounds with H9c2 TAG inh. H9c2 lipid accumulation, Nile Red fluorescence; cells loaded with 200 µM oleic acid. inhibition, % at 12.5 µM. 71% of 990 active. AID 651629;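 active = mean inhibition across replicates of 40% or more; inactive = mean inhibition below 40%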
Of the large screens only hits and unclear results are named; the others gave an inactive call (follow-up assays come after a bar, where shown); ! = not active in a repeat. Most compounds without a hit are left out; they make up all but 2.5% or so of the library.

COC(=O)C1=C(C)N(Cc2ccccc2C(F)(F)F)C(=NCc2ccccc2)NC1CCc1ccccc1 (stereo not given)	none (no result: SR-BI DiI-HDL act, H9c2 TAG inh, Vif inh, SR-BI HDL uptake)
CCCCSc1nnc(-c2ccc(NC(=O)CCc3ccccc3)cc2)n1C	H9c2 TAG inh 51 | TAG conf inactive
CCOC(=O)[C@H]1[C@H]2COc3ccc(Br)cc3[C@@H]2N2C(=O)c3cc(Br)ccc3NC(=O)[C@@]12C	H9c2 TAG inh 63 | TAG conf 52
CC(=O)Nc1ccc(C(=O)O)cc1	none (no result: H9c2 TAG inh)
CCOc1ccc(S(=O)(=O)NCc2ccccn2)cc1NC(=O)c1ccccc1	H9c2 TAG inh 58.1, Vif inh 54.1 | TAG conf 77.5
COc1ccc(CCNC(=O)Cn2c(-c3nonc3N)nc3ccccc32)cc1OC	none
Cc1ccccc1C(=O)N(C)[C@H]1C[C@H]2c3[nH]c4c(-c5ccc6c(c5)OCO6)cccc4c3CCN2C(=O)[C@H]1[C@H](C)O	none (no result: SR-BI DiI-HDL act, H9c2 TAG inh, Vif inh, SR-BI HDL uptake)
COc1ccc(-c2c(C#CC(C)(C)O)c3ccccc3n2C)cc1	none (no result: H9c2 TAG inh, Vif inh)
CCOC(=O)C1CCN(C(=O)Nc2ccccc2Cl)CC1	none
Cc1nn(-c2cccc(Cl)c2)c2nc(-c3ccncc3)cc(C(=O)N3CCOCC3)c12	H9c2 TAG inh 52.6 | TAG conf 52.5
CC(=O)Oc1ccc(S(=O)(=O)c2ccc(OC(C)=O)cc2)cc1	H9c2 TAG inh 65 | TAG conf inactive
CCN(CC)C(=O)CC[C@H]1CC[C@]2(CCCN(Cc3nccs3)C2)O1	none (no result: SR-BI DiI-HDL act, H9c2 TAG inh, Vif inh, SR-BI HDL uptake)
CC(=O)O[C@@H]1C=C[C@@H](C#Cc2ccc(C(C)(C)C)cc2)O[C@@H]1COC(=O)NCc1ccccc1	none (no result: SR-BI DiI-HDL act, H9c2 TAG inh, Vif inh, SR-BI HDL uptake)
Oc1ccc(C[C@H]2CNC(=S)N2CC2CCCN2C[C@H](Cc2ccc(O)cc2)N2C[C@H](Cc3ccc(O)cc3)N(CC3CCCCC3)C2=S)cc1 (stereo not given in full)	SR-BI DiI-HDL act 183, H9c2 TAG inh 75 (no result: Vif inh) | TAG conf 73
CCOc1ccc(CCNC(=O)CN2CCN(Cc3ccccc3C)C2=O)cc1OCC	H9c2 TAG inh 60, SR-BI HDL uptake 79 | TAG conf 54
CCC(=O)NC(=S)Nc1ccc(NC(=O)c2cc3ccccc3o2)c(OC)c1	none (no result: H9c2 TAG inh)
CN(C)/C=N/c1sc2c(c1C#N)CCCCC2	none (no result: H9c2 TAG inh)
CCN1CCN(Cc2ccc(NC(=O)c3cc(NC(=O)c4cc5cccc(OC)c5o4)cc(OC)c3)cc2C(F)(F)F)CC1	H9c2 TAG inh 59.8! | TAG conf 68.5
CCCCCCCCN1C(=O)[C@@H](CC(=O)NCc2cccc3ccccc23)C[C@@]2(C(=O)OC)C1=C[C@H](C1CCCC1)O[C@@H]2C	none (no result: SR-BI DiI-HDL act, H9c2 TAG inh, Vif inh, SR-BI HDL uptake)
COc1ccc(C[C@H]2CN3C(=NC[C@@H]3Cc3ccc(O)cc3)N2C[C@H](C)NC(=O)CCC2CCCCC2)cc1	H9c2 TAG inh 51 | TAG conf inactive
O=C(C[C@H]1C[C@H](C(=O)N2CCOCC2)[C@@]2(CCC3CCCC3)c3[nH]c4ccc(Cl)cc4c3CCN2C1=O)NCCc1ccccn1	none (no result: SR-BI DiI-HDL act, SR-BI HDL uptake)
COc1ccc(Nc2nnc(-c3ccc4c(c3)OCO4)o2)cc1	none (no result: SR-BI DiI-HDL act, H9c2 TAG inh, Vif inh, SR-BI HDL uptake)
COC(=O)[C@]12CCCCC=C1N(Cc1ccc(OC)cc1)C(=O)[C@@H]2CC(=O)NCCc1ccccc1OC	none (no result: SR-BI DiI-HDL act, H9c2 TAG inh, Vif inh, SR-BI HDL uptake)
C[C@H](O)[C@@H]1CN2CCc3c([nH]c4cccc(-c5ccc6c(c5)OCO6)c34)[C@@H]2C[C@@H]1N(C)C(=O)c1ccco1	none (no result: SR-BI DiI-HDL act, H9c2 TAG inh, Vif inh, SR-BI HDL uptake)
N#Cc1cc(-c2ccccc2)[nH]c1-c1nccc2ccccc12	none (no result: H9c2 TAG inh)
CO/N=C\CC(=O)Nc1ccc(Oc2ccccc2)cc1	H9c2 TAG inh 61 | TAG conf 81
CCOc1ccc(CN(C)C(=O)CCl)cc1	H9c2 TAG inh 58 | TAG conf 80
CC[C@H](C)[C@H](NC(N)=O)C(=O)NCCc1ccc(OC)c(OC)c1	H9c2 TAG inh 94 | TAG conf inactive
CCOc1ccc(CCNC(=O)Cn2c(-c3nonc3N)nc3ccccc32)cc1OCC	H9c2 TAG inh 57 (no result: Vif inh) | TAG conf inactive
C=CCC[C@@H](Cc1ccc(F)cc1)C(=O)OC[C@@H](NC(=O)[C@@H](CC=C)CC(=O)N[C@H](CO)Cc1ccccc1)C(C)(C)C	H9c2 TAG inh 62.1 | TAG conf 66.3
COc1cccc(CNC(=O)C2C3C=CC4(CN(Cc5ccccc5)C(=O)C24)O3)c1OC (stereo not given)	none (no result: SR-BI DiI-HDL act, H9c2 TAG inh, Vif inh, SR-BI HDL uptake)
CC1=CC(C)(C)N2C(=O)C3(C(C#N)=C(N)Oc4cc(C)oc(=O)c43)c3cc(C)cc1c32 (stereo not given)	none
